The results in this text go back to ChEMBL document CHEMBL4602721, “Discovery of Potent Inhibitors against P-Glycoprotein-Mediated Multidrug Resistance Aided by Late-Stage Functionalization of a 2-(4-(Pyridin-2-yl)phenoxy)pyridine Analogue” (J Med Chem, 2020).

Active and inactive are the calls of the source. The calls are words filed in the database; no cut-off is given here.

A short description of data set [1]: Cytotoxicity against human SW620/AD300 cells assessed as cell growth inhibition at 10 uM incubated for 48 hrs by SRB assay relative to control. The format is cell-based. To be noted: read-out: GI.
Data set [2] addresses T1, Multidrug resistance-associated protein 1 (Homo sapiens, UniProt P33527). As to the kind of experiment: Reversal of ABCC1-mediated vincristine resistance in human KB-CV60 cells assessed as potentiation of vincristine-induced cytotoxicity by measuring change in vincristine IC50 at 2.5 uM incubated for 48 hrs by SRB assay relative to vincristine IC50. The format is cell-based. In a few lines:
(§1)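 ABCC1-overexpressing KB-CV60 cells: vincristine IC50 determined alone or with modulator at 2.5 or 5 μM; MK571 25 μM reference; reversal fold calculated as IC50 ratio without/with modulator.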
(In SRB staining, fixed cells bind dye roughly in proportion to their protein.)

In data set [3] the target is T2, ATP-dependent translocase ABCB1 (Homo sapiens, UniProt P08183). As to the kind of experiment: Reversal of ABCB1-mediated multidrug resistance in human SW620/AD300 cells assessed as reduction in Rh123 efflux incubated for 4 hrs by flow cytometry analysis. The format is cell-based. To be noted: sw620/ad300, 4 h. The method in brief: (§2)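 Cells pre-loaded with rhodamine 123, then efflux monitored in SW620 and SW620/AD300 cells over a range of modulator levels; mean ± SD of three independent experiments.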

The target of data set [4] is T2, ATP-dependent translocase ABCB1. Kind of data set: Binding affinity to ABCB1 in human SW620/AD300 cells assessed as increase in thermal stability of ABCB1 at 20 uM incubated for 30 to 60 mins followed by heating at 40.5 to 59.5 degC by […]. The format is cell-based. As to conditions: sw620/ad300, 20 µM.
The target is the same in data set [5]. As to the kind of experiment: Reversal of ABCB1-mediated multidrug resistance in human SW620/AD300 cells assessed as increase in Rh123 accumulation at 0.01 to 0.5 uM incubated for 4 hrs by flow cytometry. The format is cell-based. As to conditions: sw620/ad300, 4 h. In a few lines:
(§3)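 SW620 and SW620/AD300 cells exposed to 1 μg/mL rhodamine 123 with or without modulator; intracellular Rh123 content measured; mean ± SD of three independent experiments.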
On the technique in general: A flow cytometer gives signals particle by particle.

Data set [6] deals with K562/A02. Kind of data set: Potentiation of DOX-induced anti tumor activity against human K562/A02 cells xenografted in BALB/c mouse assessed as reduction in tumor weight at 30 mg/kg, iv administered every 2 days for 14 days measured 24 hrs post-last dose. The format is functional, organism-based. In a few lines: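 K562/A02 subcutaneous xenograft mice treated 14 days with DOX with or without modulator; tumors excised and weighed at Day 14.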
(In general: A xenograft is tissue or cells of one species grown in another, often human tumour cells in immunodeficient mice.)

In another data set the test system is SW620/AD300. Kind of data set: Downregulation of ABCB1 expression in human SW620/AD300 cells at 1 to 5 uM incubated for 48 hrs by Western blot analysis. The format is functional, cell-based. The method in brief:
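SW620 and SW620/AD300 cells compared for ABCB1 level; SW620/AD300 treated at 0, 1.0, 2.0 or 5.0 μM for 48 h, then ABCB1 protein assessed.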

Data set [7] deals with T2, ATP-dependent translocase ABCB1. As to the kind of experiment: Reversal of ABCB1-mediated multidrug resistance in human SW620 cells assessed as reduction in Rh123 efflux at 0.01 to 0.5 uM incubated for 4 hrs by flow cytometry analysis. The format is cell-based. As to conditions: sw-620, 4 h. In a few lines: as §2
The test system of data set [8] is K562/A02. As to the kind of experiment: Effect on tumor size of human K562/A02 cells xenografted in BALB/c mouse at 30 mg/kg, iv administered every 2 days for 14 days measured during compound dosing by caliper method. To be noted: in vivo. The format is ADME, organism-based. In a few lines: (§4)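 Mice bearing subcutaneous ABCB1-overexpressing K562/A02 xenografts treated with DOX alone, modulator alone, or combinations (verapamil as comparator) for 14 days; tumor volume measured every two days.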

In data set [9] the target is T3, Broad substrate specificity ATP-binding cassette transporter ABCG2 (Homo sapiens, UniProt Q9UNQ0).
T3 sequence (Q9UNQ0 whole entry): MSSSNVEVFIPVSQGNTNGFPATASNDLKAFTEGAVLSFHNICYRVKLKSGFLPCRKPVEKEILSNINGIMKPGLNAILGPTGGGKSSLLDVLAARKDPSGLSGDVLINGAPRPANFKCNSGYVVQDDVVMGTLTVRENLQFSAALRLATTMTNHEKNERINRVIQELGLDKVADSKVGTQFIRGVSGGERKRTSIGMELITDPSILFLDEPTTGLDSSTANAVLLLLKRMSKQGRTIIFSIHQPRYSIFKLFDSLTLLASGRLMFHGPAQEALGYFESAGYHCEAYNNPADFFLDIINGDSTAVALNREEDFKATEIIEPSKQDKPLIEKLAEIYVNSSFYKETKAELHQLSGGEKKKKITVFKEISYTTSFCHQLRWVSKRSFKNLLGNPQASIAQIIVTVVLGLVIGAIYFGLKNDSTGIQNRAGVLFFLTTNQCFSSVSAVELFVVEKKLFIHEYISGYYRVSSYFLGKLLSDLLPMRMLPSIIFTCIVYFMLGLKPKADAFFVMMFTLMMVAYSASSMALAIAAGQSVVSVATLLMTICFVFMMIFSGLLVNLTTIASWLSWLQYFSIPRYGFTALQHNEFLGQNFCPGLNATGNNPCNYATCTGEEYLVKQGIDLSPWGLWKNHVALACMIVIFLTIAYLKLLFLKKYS
As to the kind of experiment: Reversal of ABCG2-mediated mitoxantrone resistance in human NCI-H460/MX20 cells assessed as potentiation of mitoxantrone-induced cytotoxicity by measuring change in mitoxantrone IC50 at 5 uM incubated for 48 hrs by SRB assay relative to mitoxantrone IC50. The format is cell-based.

The next data set deals with SW-620. Kind of data set: Induction of Rh123 accumulation in human SW620 cells at 0.01 to 0.5 uM incubated for 4 hrs by flow cytometry. The format is functional, cell-based. In a few lines:
as §3

In data set [10] the target is T1, Multidrug resistance-associated protein 1. Kind of data set: Reversal of ABCC1-mediated vincristine resistance in human KB-CV60 cells assessed as potentiation of vincristine-induced cytotoxicity by measuring change in vincristine IC50 at 5 uM incubated for 48 hrs by SRB assay relative to vincristine IC50. The format is cell-based. The method in brief:
as §1

Data set [11] is described as follows: Cytotoxicity against human KB-CV60 cells assessed as effect on cell proliferation at 2.5 to 5 uM measured after 48 hrs by SRB assay. The format is cell-based.
In data set [12] the target is T2, ATP-dependent translocase ABCB1. As to the kind of experiment: Reversal of Pgp-mediated DOX resistance in human SW620/AD300 cells assessed as potentiation of DOX-induced cytotoxicity by measuring change in DOX IC50 at 1 uM incubated for 48 hrs by SRB assay relative to DOX alone. The format is cell-based. As to conditions: sw620/ad300, 48 h.
A short description of data set [13]: Cytotoxicity against human NCI-H460/MX20 cells assessed as effect on cell proliferation at 2.5 to 5 uM measured after 48 hrs by SRB assay. The format is cell-based.
The target of data set [14] is T3, Broad substrate specificity ATP-binding cassette transporter ABCG2. As to the kind of experiment: Reversal of ABCG2-mediated mitoxantrone resistance in human NCI-H460/MX20 cells assessed as potentiation of mitoxantrone-induced cytotoxicity by measuring change in mitoxantrone IC50 at 2.5 uM incubated for 48 hrs by SRB assay relative to mitoxantrone IC50. The format is cell-based.

For data set [15], the system named is K562/A02. Kind of data set: Potentiation of DOX-induced anti tumor activity against human K562/A02 cells xenografted in BALB/c mouse assessed as tumor size at 30 mg/kg, iv administered every 2 days for 14 days measured during compound dosing by caliper method (reference value: 610 mm3). The format is functional. In a few lines:
as §4

Data set [16] concerns the target T2, ATP-dependent translocase ABCB1. As to the kind of experiment: Reversal of Pgp-mediated DOX resistance in human SW620/AD300 cells assessed as potentiation of DOX-induced cytotoxicity by measuring inhibition of cell proliferation at 1 uM incubated for 48 hrs by SRB assay (reference value: 5.3 +/- 3 %). The format is cell-based.

T2 sequence (P08183 whole entry): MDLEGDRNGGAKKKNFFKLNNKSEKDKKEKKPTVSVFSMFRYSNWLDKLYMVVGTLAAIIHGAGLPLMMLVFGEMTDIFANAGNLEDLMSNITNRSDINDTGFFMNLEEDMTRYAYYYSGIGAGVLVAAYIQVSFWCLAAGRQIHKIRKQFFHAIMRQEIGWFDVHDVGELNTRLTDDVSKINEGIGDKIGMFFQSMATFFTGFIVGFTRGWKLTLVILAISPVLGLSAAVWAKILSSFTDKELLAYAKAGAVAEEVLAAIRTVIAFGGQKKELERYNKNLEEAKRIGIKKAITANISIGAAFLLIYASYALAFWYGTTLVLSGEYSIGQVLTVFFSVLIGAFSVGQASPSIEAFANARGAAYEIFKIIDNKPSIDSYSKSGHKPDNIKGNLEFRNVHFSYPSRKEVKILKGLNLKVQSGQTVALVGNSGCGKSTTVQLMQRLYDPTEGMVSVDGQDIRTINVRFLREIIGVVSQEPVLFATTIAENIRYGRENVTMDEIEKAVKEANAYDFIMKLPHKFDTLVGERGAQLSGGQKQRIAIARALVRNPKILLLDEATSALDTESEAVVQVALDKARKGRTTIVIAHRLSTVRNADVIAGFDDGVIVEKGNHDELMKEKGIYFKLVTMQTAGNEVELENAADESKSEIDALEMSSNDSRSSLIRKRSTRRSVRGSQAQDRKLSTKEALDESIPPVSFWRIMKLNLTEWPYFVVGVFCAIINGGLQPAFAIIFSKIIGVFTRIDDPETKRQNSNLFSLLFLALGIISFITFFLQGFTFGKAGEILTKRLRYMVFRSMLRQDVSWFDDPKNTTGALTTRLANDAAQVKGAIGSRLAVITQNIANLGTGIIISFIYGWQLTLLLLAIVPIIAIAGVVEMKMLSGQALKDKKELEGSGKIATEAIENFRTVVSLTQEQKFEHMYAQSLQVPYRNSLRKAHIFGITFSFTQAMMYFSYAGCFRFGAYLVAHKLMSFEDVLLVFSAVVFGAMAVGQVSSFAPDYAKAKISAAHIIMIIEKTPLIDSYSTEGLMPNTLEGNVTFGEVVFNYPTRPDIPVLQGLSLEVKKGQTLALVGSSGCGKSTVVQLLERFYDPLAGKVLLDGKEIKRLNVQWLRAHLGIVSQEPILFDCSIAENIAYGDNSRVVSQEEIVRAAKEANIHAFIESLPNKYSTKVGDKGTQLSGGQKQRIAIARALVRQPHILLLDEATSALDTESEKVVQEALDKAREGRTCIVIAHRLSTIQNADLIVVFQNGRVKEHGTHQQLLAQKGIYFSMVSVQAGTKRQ
T1 sequence (P33527 whole entry): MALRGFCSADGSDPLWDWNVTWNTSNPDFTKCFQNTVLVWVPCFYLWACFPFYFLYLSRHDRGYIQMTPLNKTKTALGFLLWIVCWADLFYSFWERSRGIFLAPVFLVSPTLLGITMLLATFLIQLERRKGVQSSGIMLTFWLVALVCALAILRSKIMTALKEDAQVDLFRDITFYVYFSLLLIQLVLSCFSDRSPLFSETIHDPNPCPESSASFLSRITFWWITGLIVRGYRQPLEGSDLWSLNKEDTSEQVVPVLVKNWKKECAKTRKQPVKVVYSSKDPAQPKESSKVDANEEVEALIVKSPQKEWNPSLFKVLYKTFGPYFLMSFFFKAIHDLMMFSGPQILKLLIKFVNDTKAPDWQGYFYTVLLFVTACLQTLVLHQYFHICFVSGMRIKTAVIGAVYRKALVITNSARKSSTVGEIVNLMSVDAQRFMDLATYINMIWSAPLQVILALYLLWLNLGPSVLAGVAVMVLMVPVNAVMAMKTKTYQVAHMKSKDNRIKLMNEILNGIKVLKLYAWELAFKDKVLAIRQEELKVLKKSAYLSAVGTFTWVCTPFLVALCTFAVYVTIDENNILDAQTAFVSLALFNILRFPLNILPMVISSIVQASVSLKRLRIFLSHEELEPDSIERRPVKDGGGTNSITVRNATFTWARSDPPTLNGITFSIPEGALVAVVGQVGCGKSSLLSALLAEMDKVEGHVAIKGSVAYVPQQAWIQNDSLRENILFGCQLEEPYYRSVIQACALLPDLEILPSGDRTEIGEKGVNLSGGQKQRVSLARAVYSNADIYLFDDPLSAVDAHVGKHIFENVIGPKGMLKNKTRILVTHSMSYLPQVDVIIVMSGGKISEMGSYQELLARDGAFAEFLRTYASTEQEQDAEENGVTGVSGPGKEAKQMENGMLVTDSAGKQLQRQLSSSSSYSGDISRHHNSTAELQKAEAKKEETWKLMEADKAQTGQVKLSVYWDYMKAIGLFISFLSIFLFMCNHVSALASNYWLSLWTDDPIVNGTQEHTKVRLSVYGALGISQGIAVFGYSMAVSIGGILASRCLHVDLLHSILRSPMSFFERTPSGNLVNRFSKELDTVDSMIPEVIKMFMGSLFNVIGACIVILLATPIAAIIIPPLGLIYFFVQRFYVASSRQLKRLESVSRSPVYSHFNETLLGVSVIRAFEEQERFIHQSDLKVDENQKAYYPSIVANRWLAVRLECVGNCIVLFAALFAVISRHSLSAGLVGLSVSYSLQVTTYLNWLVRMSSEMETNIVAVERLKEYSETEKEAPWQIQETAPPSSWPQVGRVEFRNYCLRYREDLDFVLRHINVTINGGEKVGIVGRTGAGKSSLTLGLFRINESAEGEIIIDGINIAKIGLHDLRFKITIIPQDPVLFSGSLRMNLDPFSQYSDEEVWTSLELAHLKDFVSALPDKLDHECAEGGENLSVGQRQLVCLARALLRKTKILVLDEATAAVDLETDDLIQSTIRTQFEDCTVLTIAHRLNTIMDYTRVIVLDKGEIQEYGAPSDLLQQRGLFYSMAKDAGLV

For the compound `COc1cc2c(cc1OC)CN(CCc1ccc(NC(=O)/C=C/c3ccc(Oc4ccc(-c5ccccn5)c(Cl)c4)nc3)cc1)CC2`, the inhibition at 48 h, 10 µM in data set [1] stood at 9.7%. Besides, the “fold change (FC)” value in [2] is 1.12; in data set [9] it was 2.32; in [10], 1.43; in data set [12] it was 59.63; in data set [14], 0.99. The Activity result in [3] is on record as “Dose-dependent effect”; in data set [4], “Active”; in data set [5], “Active”; in [7], “Not Active”; in the data set with K562/A02 [8], “Non-Toxic”; in data set [11] it was “Non-Toxic”. The figures for the Activity result (in data set [13]; with K562/A02 [15]) were “Non-Toxic” and 437 mm3, respectively. Further, the outcome with K562/A02 [6] was Active. For the same compound, the result in the data set with SW620/AD300 and in the data set with SW-620 was inactive. Also, the inhibition at 1 µM in [16] was found to be 60.3%.
